{"source": "ChEMBL document CHEMBL1122613", "about": "“A water-soluble cholesteryl-containing trisgalactoside: synthesis, properties, and use in directing lipid-containing particles to the liver” (J Med Chem, 1984)", "key": {"Rattus norvegicus [1]": {"organism": "Rattus norvegicus", "test": "Amount of 14C remaining in blood 120 min after injection of 0.1 mol of [14C]- sucrose containing liposomes with compound", "assay_type": "ADME, organism-based", "details": "2 h"}, "Rattus norvegicus [2]": {"system": "Rattus norvegicus", "test": "Amount of [125I]- remaining in blood 10 min after administration of 0.65 nmol of compound/ug of [125I]- LDL protein in rats preinjected with Gal-N-Ac 110 mg", "assay_type": "ADME, organism-based", "details": "in vivo", "in_short": "(§1)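 110 mg 2-acetamido-2-deoxygalacto- or -glucopyranose was injected iv 1 min before the 125I-LDL, which had been preincubated 10 min at room temperature with compound (13 μg per 20 μg LDL-protein). Rats were pentobarbital-anesthetized males. Blood was taken at 10 min, and the liver was perfused with Ca2+-free Hanks and excised. Samples were γ-counted; blood totals assume 4 mL serum/100 g body weight; values are % injected dose.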"}, "[3]": {"test": "[125I]- uptake in liver after perfusion on administration of 0.05 nmol of compound/ug of [125I]- LDL protein", "assay_type": "ADME, tissue-based", "details": "rat"}, "[4]": {"test": "[125I]- uptake in liver after perfusion on administration of 0.65 nmol of compound/ug of [125I]- LDL protein in rats preinjected with Gal-N-Ac 110 mg", "assay_type": "ADME, tissue-based", "details": "rat, in vivo", "in_short": "as §1"}, "[5]": {"test": "[125I]- uptake in liver after perfusion on administration of 0 nmol of compound/ug of [125I]- LDL protein", "assay_type": "ADME, tissue-based", "details": "rat", "in_short": "(§2)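 Human LDL (d 1.019–1.063) was labeled with 125I. 20 μg LDL-protein was mixed with 0, 5 or 13 μg compound in water for 10 min at room temperature, then given iv to pentobarbital-anesthetized male rats. At 10 min, blood was taken by aortic puncture and the liver perfused via the portal vein (Ca2+-free Hanks, 14 mL/min, 8 min), then excised. Samples were γ-counted; results are % injected dose.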"}, "Rattus norvegicus [6]": {"system": "Rattus norvegicus", "test": "Amount of [125I]- remaining in blood 10 min after administration of 0 nmol of compound/ug of [125I]- LDL protein", "assay_type": "ADME, organism-based", "in_short": "as §2"}, "[7]": {"test": "[125I]- uptake in liver after perfusion on administration of 0.65 nmol of compound/ug of [125I]- LDL protein in rats preinjected with Glc-N-Ac 110 mg", "assay_type": "ADME, tissue-based", "details": "rat, in vivo", "in_short": "as §1"}, "Rattus norvegicus [8]": {"system": "Rattus norvegicus", "test": "Amount of [125I]- remaining in blood 10 min after administration of 0.05 nmol of compound/ug of [125I]- LDL protein", "assay_type": "ADME, organism-based"}, "Rattus norvegicus [9]": {"system": "Rattus norvegicus", "test": "Amount of [125I]- remaining in blood 10 min after administration of 0.65 nmol of compound/ug of [125I]- LDL protein in rat preinjected with Glc-N-Ac 110 mg", "assay_type": "ADME, organism-based", "details": "in vivo", "in_short": "as §1"}, "[10]": {"test": "14C uptake in liver after perfusion on administration of 0 mol of [14C]- sucrose containing liposomes with compound", "assay_type": "ADME", "details": "rat"}, "Rattus norvegicus [11]": {"system": "Rattus norvegicus", "test": "Amount of [125I]- remaining in blood 10 min after administration of 0.65 nmol of compound/ug of [125I]- LDL protein", "assay_type": "ADME, organism-based", "in_short": "as §2"}, "[12]": {"test": "[125I]- uptake in liver after perfusion on administration of 0.65 nmol of compound/ug of [125I]- LDL protein", "assay_type": "ADME, tissue-based", "details": "rat", "in_short": "as §2"}, "[13]": {"test": "14C uptake in liver after perfusion on administration of 0.1 mol of [14C]- sucrose containing liposomes with compound", "assay_type": "ADME", "details": "rat"}, "[14]": {"test": "[125I]- uptake in liver after perfusion on administration of 0.25 nmol of compound/ug of [125I]- LDL protein", "assay_type": "ADME, tissue-based", "details": "rat", "in_short": "as §2"}, "Rattus norvegicus [15]": {"system": "Rattus norvegicus", "test": "Amount of [125I]- remaining in blood 10 min after administration of 0.25 nmol of compound/ug of [125I]- LDL protein", "assay_type": "ADME, organism-based", "in_short": "as §2"}, "Rattus norvegicus [16]": {"organism": "Rattus norvegicus", "test": "Amount of 14C remaining in blood 120 min after injection of 0 mol of [14C]- sucrose containing liposomes with compound", "assay_type": "ADME, organism-based", "details": "2 h"}}, "data": [{"smiles": "CC(C)CCC[C@@H](C)[C@H]1CC[C@H]2[C@@H]3CC=C4C[C@@H](OC(=O)CCC(=O)NCC(=O)NC(CO[C@@H]5O[C@H](CO)[C@H](O)[C@H](O)[C@H]5O)(CO[C@@H]5O[C@H](CO)[C@H](O)[C@H](O)[C@H]5O)CO[C@@H]5O[C@H](CO)[C@H](O)[C@H](O)[C@H]5O)CC[C@]4(C)[C@H]3CC[C@]12C", "values": [{"measurement": "Activity", "setting": "Rattus norvegicus [1]", "value": 48, "unit": "%"}, {"measurement": "Activity", "setting": "Rattus norvegicus [2]", "value": 94, "unit": "%"}, {"measurement": "Activity", "setting": "[3]", "value": 2, "unit": "%"}, {"measurement": "Activity", "setting": "[4]", "value": 3.2, "unit": "%"}, {"measurement": "Activity", "setting": "[5]", "value": 1.9, "unit": "%"}, {"measurement": "Activity", "setting": "Rattus norvegicus [6]", "value": 97, "unit": "%"}, {"measurement": "Activity", "setting": "[7]", "value": 39, "unit": "%"}, {"measurement": "Activity", "setting": "Rattus norvegicus [8]", "value": 96, "unit": "%"}, {"measurement": "Activity", "setting": "Rattus norvegicus [9]", "value": 27, "unit": "%"}, {"measurement": "Activity", "setting": "[10]", "value": 3, "unit": "%"}, {"measurement": "Activity", "setting": "Rattus norvegicus [11]", "value": 23, "unit": "%"}, {"measurement": "Activity", "setting": "[12]", "value": 41, "unit": "%"}, {"measurement": "Activity", "setting": "[13]", "value": 48, "unit": "%"}, {"measurement": "Activity", "setting": "[14]", "value": 33, "unit": "%"}, {"measurement": "Activity", "setting": "Rattus norvegicus [15]", "value": 57, "unit": "%"}, {"measurement": "Activity", "setting": "Rattus norvegicus [16]", "value": 82, "unit": "%"}]}]}
